The text below walks through data of PubChem BioAssay.

The structures appear in SMILES notation. Calls of active or inactive are those of the source. Rule as the data show it, unless noted: active = inhibition above about 30%; inactive = the rest.

The nature of test [1]: reducers of endogenous Her2 protein level, primary screen, SKBR3 breast tumor cells, AlphaScreen, ATP viability (AID 461;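 active = Her2 level under about 52% in both replicate screens, with viability over 70% of control, limit read from the data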;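 as to Her2 level: lower value means less Her2 protein in the cells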;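 as to viability: percent of carrier control wells set as 100% viability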). Particulars: 18-24 h, measured here: SKBR3 viability, ATP luminescence, at 10 µM. For orientation: Alpha assays give light when donor and acceptor beads are brought close together.
The target in test [2] is Receptor tyrosine-protein kinase erbB-2 (Homo sapiens) (UniProt P04626). The test is described as above. Particulars: 18-24 h, at 10 µM, stronger effect = lower value.
Receptor tyrosine-protein kinase erbB-2 (Homo sapiens), sequence (P04626 whole entry, looked up): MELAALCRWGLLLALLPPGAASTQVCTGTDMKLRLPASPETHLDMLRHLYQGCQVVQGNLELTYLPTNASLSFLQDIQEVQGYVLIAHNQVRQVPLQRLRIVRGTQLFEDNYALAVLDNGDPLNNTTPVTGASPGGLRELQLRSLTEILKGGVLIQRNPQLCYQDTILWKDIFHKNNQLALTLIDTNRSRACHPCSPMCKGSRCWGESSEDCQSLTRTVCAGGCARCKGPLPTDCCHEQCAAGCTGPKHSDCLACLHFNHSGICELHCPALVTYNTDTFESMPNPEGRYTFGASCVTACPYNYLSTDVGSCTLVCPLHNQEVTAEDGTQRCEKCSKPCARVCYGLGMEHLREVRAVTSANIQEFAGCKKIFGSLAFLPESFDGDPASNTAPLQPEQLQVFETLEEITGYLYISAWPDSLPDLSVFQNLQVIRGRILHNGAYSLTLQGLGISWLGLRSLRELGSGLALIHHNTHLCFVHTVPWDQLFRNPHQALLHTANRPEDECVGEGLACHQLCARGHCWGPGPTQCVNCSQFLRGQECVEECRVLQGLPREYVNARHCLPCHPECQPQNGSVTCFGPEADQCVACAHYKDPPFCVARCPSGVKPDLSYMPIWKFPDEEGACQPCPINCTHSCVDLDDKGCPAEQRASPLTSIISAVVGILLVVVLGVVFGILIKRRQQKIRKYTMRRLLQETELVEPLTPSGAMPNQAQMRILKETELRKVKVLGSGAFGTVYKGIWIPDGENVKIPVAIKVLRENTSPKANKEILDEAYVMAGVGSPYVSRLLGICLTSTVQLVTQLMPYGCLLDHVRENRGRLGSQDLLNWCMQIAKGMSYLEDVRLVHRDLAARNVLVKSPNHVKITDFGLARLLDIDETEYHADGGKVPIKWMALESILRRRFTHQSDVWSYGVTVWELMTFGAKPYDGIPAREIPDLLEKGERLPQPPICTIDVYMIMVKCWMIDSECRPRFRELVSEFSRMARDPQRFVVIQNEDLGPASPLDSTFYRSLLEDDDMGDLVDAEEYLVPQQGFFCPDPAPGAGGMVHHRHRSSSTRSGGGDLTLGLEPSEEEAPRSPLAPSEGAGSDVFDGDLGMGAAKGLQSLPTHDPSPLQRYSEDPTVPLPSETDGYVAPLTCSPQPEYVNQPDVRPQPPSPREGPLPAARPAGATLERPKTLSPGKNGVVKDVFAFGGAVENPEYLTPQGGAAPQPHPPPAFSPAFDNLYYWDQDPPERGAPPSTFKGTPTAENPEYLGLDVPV
Test [3] is described as follows: SK-BR-3 cell growth inhibitors, pilot screen, 24 h, human (AID 572;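 active = viability at or below 10% of carrier control in both of two separate runs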;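 also: compound exposure lasted between 18 and 24 h rather than exactly 24 h; 100% = carrier-treated control wells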). Particulars: SK-BR-3 viability, CellTiter-Glo luminescence, at 10 µM, stronger effect = lower value.
The nature of test [4]: HUVEC growth inhibition – cell-based, human, primary screen (AID 575;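 active = viability at or below 30% in both replicate assays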;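 also: 100% = median of untreated cell wells with 0.1% DMSO on each plate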). Particulars: HUVEC proliferation, CellTiter-Glo luminescence, 72 h; at 10 µM; stronger effect = lower value. An outline of the steps: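 Material: primary human umbilical vein endothelial cells / Schedule: 72 h exposure, 37 °C, 5% CO2, 30 min RT equilibration / Signal: ATP-based CellTiter-Glo luminescent read / Read-out basis: percent of median DMSO-control luminescence / Control set: 32 DMSO-only cell-control wells (high), 32 MePR drug-control wells (low) per plate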
(ATP-based viability assays read luminescence as a measure of living cells.)

A short description of test [5]: growth inhibitors of H69AR lung tumor, primary screen, human, duplicate replicates (AID 580;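 active = viability at or under a set limit in both replicates, limit being median viability minus 3 SD, cut at about 48% in these data, passing the limit was not always enough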;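 also: 100% = mean luminescence of untreated wells and 0% = no signal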). Particulars: H69AR lung tumor cells viability, ATP luminescence, 72 h; at 10 µM; stronger effect = lower value.
Test [6] is described as follows: reversal of MRP1-mediated doxorubicin resistance, pilot screen, H69AR cells, doxorubicin co-treatment (AID 601;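 active = viability loss from added drug above about 55%, and viability with drug at most 40%, in both replicates, limit read from the data, passing the limit was not always enough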). Particulars: CellTiter-Glo, 72 h, at 10 µM; for differential viability (reversal): stronger effect = higher value.
The nature of test [7]: 384-well plate pilot, post-Golgi transport modulator project, inhibition of yeast transport mutant growth (AID 636; in the data active = inhibition above about 31%). Particulars: absorbance 615 nm, about 18 h, stronger effect = higher value.
The nature of test [8]: growth suppression of yeast trafficking mutant, preliminary HTS, modulators of trafficking downstream of Golgi apparatus project, 1536-format plate, OD 615 nm (AID 637). Particulars: yeast transport mutant growth, absorbance 615 nm, 18 h; stronger effect = higher value.
Where [9] appears, read: H69AR cells + 2 uM doxorubicin, measured here: viability with 2 uM doxorubicin, stronger effect = lower value.
[10] abbreviates: H69AR cells, compound alone cytotoxicity.

Consider `Cc1nc2ccccc2cc1O`, for which the viability in test [1] is 133%; in test [3], 133% (inactive); in test [4] it was 85.9% (inactive); in test [5] it was 92% (inactive); in test [6] (setting [9]), 109%; in test [6] (setting [10]), 92%. Also, in test [2], the Her2 level was 104% (inactive). Also, the differential viability (reversal) in test [6] (H69AR cells + 2 uM doxorubicin) is -16.9% (inactive). For the same compound, the inhibition was -6.05% (inactive) in test [7] and 13.1% (inactive) in test [8].
As to `COc1cccc(Cn2c(OCC3CCCO3)nc3c2c(=O)n(C)c(=O)n3C)c1` (stereo not given), the viability in test [1] was 86.5%; in test [3], 86.5% (inactive); in test [4], 104% (inactive); in test [5] it was 101% (inactive); in test [6] (setting [9]), 101%; in test [6] (setting [10]), 101%. Further, the Her2 level in test [2] is 86% (inactive). Further, the differential viability (reversal) in test [6] (H69AR cells + 2 uM doxorubicin) was -0.075% (inactive). Moreover, the inhibition is -2.11% (inactive) in test [7] and 3.77% (inactive) in test [8].
As to `COc1cccc(NC(=O)Cc2nnc(SCC(=O)c3ccccc3)n2C)c1`, the viability in test [1] was 92%; in test [3], 92% (inactive); in test [4], 85% (inactive); in test [5] it was 68.1% (inactive); in test [6] (setting [9]), 59.4%; in test [6] (setting [10]), 68.1%. For the same compound, the Her2 level in test [2] was 83.5% (inactive). Also, the differential viability (reversal) in test [6] (H69AR cells + 2 uM doxorubicin) was 8.65% (inactive). In addition, the inhibition is -2.24% (inactive) in test [7] and -3.49% (inactive) in test [8].
With `Cc1nc2sc(C#N)c(N)c2c2c1CCCC2`, the viability in test [1] is 95.5%; in test [3], 95.5% (inactive); in test [4], 85.7% (inactive); in test [5] it was 102% (inactive); in test [6] (setting [9]) it was 108%; in test [6] (setting [10]), 102%. Further, the Her2 level in test [2] is 78.5% (inactive). The differential viability (reversal) in test [6] (H69AR cells + 2 uM doxorubicin) was -6% (inactive). The results for the inhibition in test [7] and in test [8] were -1.97% (inactive) and 4.36% (inactive), respectively.
As for `CCC1CCCN1Cn1cnc2c([nH]c3ccc(OC)cc32)c1=O` (stereo not given), the viability in test [1] is 104%; in test [3] it was 104% (inactive); in test [4], 111% (inactive); in test [5] it was 91.3% (inactive); in test [6] (setting [9]), 89.9%; in test [6] (setting [10]), 91.3%. Also, the Her2 level in test [2] was 90% (inactive). Further, the differential viability (reversal) in test [6] (H69AR cells + 2 uM doxorubicin) is 1.38% (inactive). In addition, the inhibition in test [7] is -5.6% (inactive); in test [8], 2.42% (inactive).
With `O=C(CSc1ncccn1)NCc1ccccc1`, the viability in test [1] is 94%; in test [3] it was 94% (inactive); in test [4], 106% (inactive); in test [5], 105% (inactive); in test [6] (setting [9]), 100%; in test [6] (setting [10]), 105%. Further, the Her2 level in test [2] is 112% (inactive). Moreover, in test [6] (H69AR cells + 2 uM doxorubicin), the differential viability (reversal) is 5.14% (inactive). For the same compound, the inhibition in test [7] was 4.4% (inactive); in test [8], -8.71% (inactive).
Turning to `Cc1csc(NC(=O)c2cc3c(s2)-c2ccccc2OC3)n1`, the viability is 91% in test [1]; 91% (inactive) in test [3]; 75% (inactive) in test [4]; 37.7% (active) in test [5]; 55.5% in test [6] (setting [9]); 37.7% in test [6] (setting [10]). In addition, the Her2 level in test [2] is 92.5% (inactive). Besides, the differential viability (reversal) in test [6] (H69AR cells + 2 uM doxorubicin) is -17.7% (inactive). Moreover, the inhibition in test [7] was -2.82% (inactive); in test [8], -1% (inactive).
With `O=C(OCc1cc2ccccc2[nH]c1=O)c1ccco1`, the viability was 106% in test [1]; 106% (inactive) in test [3]; 95.9% (inactive) in test [4]; 100% (inactive) in test [5]; 93.3% in test [6] (setting [9]); 100% in test [6] (setting [10]). The Her2 level in test [2] is 114% (inactive). In addition, in test [6] (H69AR cells + 2 uM doxorubicin), the differential viability (reversal) is 6.74% (inactive). The inhibition in test [7] was -1.43% (inactive); in test [8], -6.67% (inactive).
As for `O=C(CCS(=O)(=O)c1cc(Br)cc2c1N(C(=O)C1CC1)CC2)NCC1CCCO1` (stereo not given), the viability in test [1] is 122%; in test [3] it was 122% (inactive); in test [4], 95.5% (inactive); in test [5], 81.8% (inactive); in test [6] (setting [9]), 85.4%; in test [6] (setting [10]), 81.8%. In addition, in test [2], the Her2 level is 110% (inactive). Further, the differential viability (reversal) in test [6] (H69AR cells + 2 uM doxorubicin) was -3.57% (inactive). For the same compound, the inhibition is 0.51% (inactive) in test [7] and 11.8% (inactive) in test [8].
Turning to `Cc1onc(-c2ccccc2Cl)c1C(=O)Nc1cccnc1`, the viability was 102% in test [1]; 102% (inactive) in test [3]; 103% (inactive) in test [4]; 95.6% (inactive) in test [5]; 94.2% in test [6] (setting [9]); 95.6% in test [6] (setting [10]). Besides, the Her2 level in test [2] is 72% (inactive). For the same compound, the differential viability (reversal) in test [6] (H69AR cells + 2 uM doxorubicin) is 1.41% (inactive). Further, the inhibition in test [7] is -7.57% (inactive); in test [8], -1.31% (inactive).
With `CCC(=O)N1CCc2cc(Br)cc(S(=O)(=O)N3CCCCCC3)c21`, the viability is 88.5% in test [1]; 88.5% (inactive) in test [3]; 97.2% (inactive) in test [4]; 95.5% (inactive) in test [5]; 93.4% in test [6] (setting [9]); 95.5% in test [6] (setting [10]). Also, the Her2 level in test [2] is 87% (inactive). In addition, in test [6] (H69AR cells + 2 uM doxorubicin), the differential viability (reversal) is 2.03% (inactive). Further, the inhibition in test [7] is -3.03% (inactive); in test [8], 4.91% (inactive).
As to `Cc1nn(-c2ccc(F)cc2)c(C)c1NS(=O)(=O)c1ccc(Cl)cc1`, the viability was 106% in test [1]; 106% (inactive) in test [3]; 90.9% (inactive) in test [4]; 77% (inactive) in test [5]; 82.2% in test [6] (setting [9]); 77% in test [6] (setting [10]). Further, the Her2 level in test [2] is 85% (inactive). Also, the differential viability (reversal) in test [6] (H69AR cells + 2 uM doxorubicin) is -5.18% (inactive). Further, the inhibition in test [7] was -8.27% (inactive); in test [8] it was -2.79% (inactive).
For the compound `CCOC(=O)C1CCN(S(=O)(=O)c2cc(Cl)c(C)cc2OC)CC1`, the viability is 90% in test [1]; 90% (inactive) in test [3]; 105% (inactive) in test [4]; 85.2% (inactive) in test [5]; 94.6% in test [6] (setting [9]); 85.2% in test [6] (setting [10]). Also, the Her2 level in test [2] is 92.5% (inactive). For the same compound, the differential viability (reversal) in test [6] (H69AR cells + 2 uM doxorubicin) is -9.44% (inactive). The inhibition is -2.5% (inactive) in test [7] and -3.39% (inactive) in test [8].
As to `O=C(COC(=O)CSc1nnc(-c2ccc(Cl)cc2)o1)NCc1ccc2c(c1)OCO2`, the viability was 98% in test [1]; 98% (inactive) in test [3]; 90.8% (inactive) in test [4]; 104% (inactive) in test [5]; 100% in test [6] (setting [9]); 104% in test [6] (setting [10]). In addition, in test [2], the Her2 level is 84% (inactive). The differential viability (reversal) in test [6] (H69AR cells + 2 uM doxorubicin) is 3.27% (inactive). Moreover, the inhibition in test [7] is -4.19% (inactive); in test [8] it was 0.79% (inactive).
`COc1ccc(OC)c(C(=O)c2nc3c(n2O)CCCCC3)c1`: the viability in test [1] is 78.5%; in test [3], 78.5% (inactive); in test [4] it was 99.9% (inactive); in test [5], 93.2% (inactive); in test [6] (setting [9]), 97.6%; in test [6] (setting [10]), 93.2%. The Her2 level in test [2] is 122% (inactive). The differential viability (reversal) in test [6] (H69AR cells + 2 uM doxorubicin) was -4.37% (inactive). Further, the inhibition in test [7] is -5.13% (inactive); in test [8], 0.98% (inactive).
Turning to `Cc1ccc(-c2nc(CS(=O)CC(=O)NCCN(CC(C)C)CC(C)C)c(C)o2)cc1` (stereo not given), the viability in test [1] was 81%; in test [3], 81% (inactive); in test [4], 86.4% (inactive); in test [5] it was 103% (inactive); in test [6] (setting [9]) it was 83.6%; in test [6] (setting [10]), 103%. Also, in test [2], the Her2 level is 84.5% (inactive). In addition, in test [6] (H69AR cells + 2 uM doxorubicin), the differential viability (reversal) is 19.8% (inactive). For the same compound, the values for the inhibition in test [7] and in test [8] were -5.2% (inactive) and 0.97% (inactive), respectively.

The viability is a read-out of living cells in per cent, often relative to untreated cells. What is called inhibition is the relative decrease from the control value, in per cent.
